DSG3 Ab inh = inhibitors of pemphigus antibody binding to DSG3, primary screen, biochemical, bead-based, flow cytometry, scFv-GFP; Desmoglein-3 (Homo sapiens), P32926; DSG3-coupled beads, scFv-anti-DSG3-GFP binding; hits give low values; binding (percent of control), % at 10 µM; 310,000 tested, 0.48% active;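 active means binding more than 3 SD below its plate's average and above zero; inconclusive means below that plate limit but binding exactly zero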;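 further: hits lower antibody fragment binding to DSG3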
Target sequence (P32926 whole entry, looked up, the tested form may be a part): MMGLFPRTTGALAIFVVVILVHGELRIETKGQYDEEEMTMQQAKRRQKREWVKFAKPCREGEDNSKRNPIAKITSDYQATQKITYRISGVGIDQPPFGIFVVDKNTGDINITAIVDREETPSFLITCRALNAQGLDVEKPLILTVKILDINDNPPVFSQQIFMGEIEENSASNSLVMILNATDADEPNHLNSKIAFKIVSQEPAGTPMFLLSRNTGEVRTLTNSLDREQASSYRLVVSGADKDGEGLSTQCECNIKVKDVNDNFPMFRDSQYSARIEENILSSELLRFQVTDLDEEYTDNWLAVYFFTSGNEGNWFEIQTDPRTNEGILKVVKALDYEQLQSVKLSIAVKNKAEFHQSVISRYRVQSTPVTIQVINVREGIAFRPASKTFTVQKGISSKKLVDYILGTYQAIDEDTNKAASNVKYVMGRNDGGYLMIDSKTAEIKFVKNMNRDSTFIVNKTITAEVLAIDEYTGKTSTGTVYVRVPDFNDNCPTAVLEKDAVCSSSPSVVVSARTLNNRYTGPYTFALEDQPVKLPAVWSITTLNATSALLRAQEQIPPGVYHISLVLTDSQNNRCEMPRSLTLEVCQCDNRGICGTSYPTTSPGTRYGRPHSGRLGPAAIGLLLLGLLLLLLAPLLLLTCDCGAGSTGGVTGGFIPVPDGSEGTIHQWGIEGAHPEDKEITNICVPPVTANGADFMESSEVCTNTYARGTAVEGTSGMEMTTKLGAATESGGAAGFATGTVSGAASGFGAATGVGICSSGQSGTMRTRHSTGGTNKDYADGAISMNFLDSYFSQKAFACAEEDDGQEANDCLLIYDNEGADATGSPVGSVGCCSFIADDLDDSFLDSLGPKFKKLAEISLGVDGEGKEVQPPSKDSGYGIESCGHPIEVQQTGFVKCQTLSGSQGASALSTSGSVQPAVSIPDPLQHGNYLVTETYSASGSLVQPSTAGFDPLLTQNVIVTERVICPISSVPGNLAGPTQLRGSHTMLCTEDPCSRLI
Vif imaging = HIV Vif self-association inhibitors, primary screen, imaging, HEK293T, single point | 340,000 tested, 0.35% active | HEK293T cells, Vif self-association by quenched fluorescence, 24 h | inhibition, % at 7.49 µM | AID 602346, 2012; in the data active means inhibition above about 50%, passing the limit was not always enough; inconclusive means no clear call, values can overlap the other calls; inactive means below about 31%
Myeloid diff MLP = induction of myeloid progenitor differentiation, primary screen, cell-based, flow cytometry, MLPCN library | calls only at 10 µM | ER-HoxA9 myeloid progenitors, lysozyme-GFP differentiation | 360,000 tested, 1% active;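 active means normalized GFP-positive differentiation at or above the plate's own cutoff, the solvent-only control mean plus 3 SD; inconclusive means no clear call, values can overlap the other calls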;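 further: cells exposed to compound for four days before flow analysis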
T cell HTS = modulators of CD8 T cell-vesicle binding, primary screen, mouse 2C CD8+ T cells, flow cytometry; 2C CD8+ T cell-vesicle binding; hits give low values; response (vesicle binding), % at 7 µM; 330,000 tested, 0.068% active;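 active means response, share of CD8 T cells binding vesicles, and their 90th percentile fluorescence all below set limits, cut at about 80% in these data, passing the limit was not always enough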;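 further: values below 100% mean blocked vesicle binding to the CD8+ T cells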
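Assay system: 2C TCR transgenic mouse naive CD8+ T cells, MACS-purified | Read-out: CD8+ gate FL2 mean fluorescence as % of same-row positive control | Signal: High-throughput flow cytometry with anti-B7-1 and anti-CD8 staining | Timing: Binding step 1.5 h, 37 °C, antibody labelling 20 min, ice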
* hit, by the source's call. Shown are actives, neighbours in structure and some others; about 1.7% of the full set was active somewhere.

Results for O=C(Oc1cccc2cccnc12)c1cccs1 ?
DSG3 Ab inh: 120; Vif imaging: 5; Myeloid diff MLP: active; T cell HTS: 162

Results for CC(=O)c1cccc(NC(=O)C2CCCN2S(=O)(=O)c2ccccc2C(F)(F)F)c1 (configuration not stated) ?
DSG3 Ab inh: 69*; Vif imaging: 5; Myeloid diff MLP: inactive

Results for O=C(Nc1nc2ccccc2[nH]1)c1ccccc1[N+](=O)[O-] ?
DSG3 Ab inh: 97; Vif imaging: -5; Myeloid diff MLP: inactive; T cell HTS: 30*

Results for COc1ccc(CC(=O)NC(C)c2nnc(SCCOc3ccc(OC)cc3)n2C)cc1 (configuration not stated) ?
DSG3 Ab inh: 106; Vif imaging: -12; Myeloid diff MLP: active; T cell HTS: 361

Results for C[C@H](CO)N1C[C@H](C)[C@@H](CN(C)Cc2ccc(Cl)c(Cl)c2)Oc2c(NC(=O)Cc3ccccc3)cccc2C1=O ?
DSG3 Ab inh: 96; Vif imaging: -4; Myeloid diff MLP: active; T cell HTS: 688

How did Cc1nc(C)n(CC(C)C(=O)N2CCN(S(=O)(=O)c3ccc(Cl)cc3)CC2)n1 (configuration not stated) do in these assays?
DSG3 Ab inh: 103; Vif imaging: 5; Myeloid diff MLP: inconclusive; T cell HTS: 252

What do the screens show for `CCSc1nc(COC(=O)NC)c(COC(=O)NC)n1C`?
DSG3 Ab inh: 259; Vif imaging: 2; Myeloid diff MLP: active

Results for CCOc1ccc(NC(=O)CN(C)C(=O)Cc2ccc3c(c2)OCCO3)cc1OCC ?
DSG3 Ab inh: 103; Vif imaging: 4; Myeloid diff MLP: inactive

How did CN(CC(=O)NCCc1ccc(S(N)(=O)=O)cc1)S(=O)(=O)c1cccc2nsnc12 do in these assays?
DSG3 Ab inh: 110; Vif imaging: 2; Myeloid diff MLP: active; T cell HTS: 263

How did CCN1CCN(C(C(=O)NC2CCCCC2)c2ccnc3ccccc23)CC1 (configuration not stated) do in these assays?
Vif imaging: 6; Myeloid diff MLP: inactive

Results for Cc1nnc2ccc(-c3cccc(NS(=O)(=O)c4ccccc4Cl)c3)nn12 ?
DSG3 Ab inh: 98; Vif imaging: 81*; Myeloid diff MLP: inactive; T cell HTS: 397

What do the screens show for `CN(CC(=O)Nc1ccc(F)cc1)C(=O)COC(=O)CN1C(=O)NC2(CCCC2)C1=O`?
Vif imaging: -2; Myeloid diff MLP: inactive; T cell HTS: 0

How did CCCCCNC(=O)C(c1ccc(C(F)(F)F)cc1)n1c(=O)c(-c2ccco2)nc2ccccc21 (configuration not stated) do in these assays?
Myeloid diff MLP: inactive

What do the screens show for `CNS(=O)(=O)c1ccc(CNC[C@H]2O[C@@H](n3cnc4c(=O)[nH]c(N)nc43)[C@H](O)[C@@H]2O)cc1`?
Myeloid diff MLP: inactive

What do the screens show for `Cn1c(Cn2c(=O)sc3ccccc32)nnc1SCC(=O)NC1CCCCC1`?
DSG3 Ab inh: 113; Vif imaging: -13; Myeloid diff MLP: inactive; T cell HTS: 68*

Results for N#Cc1c(-c2ccc(Cl)cc2)n(O)c2ccccc12 ?
DSG3 Ab inh: 93; Vif imaging: -15; Myeloid diff MLP: inconclusive

Results for COC(=O)Cn1c(C)c(/C=C/c2cc[n+](C)cc2)c2ccccc21 ?
DSG3 Ab inh: 204; Myeloid diff MLP: active; T cell HTS: 153

Results for CN(C)c1nc(C=C(C#N)C#N)c(Cl)n1-c1ccc(F)cc1 ?
DSG3 Ab inh: 103; Vif imaging: 105*; Myeloid diff MLP: inconclusive

How did CC(=O)c1ccc(NC(=O)c2cn(-c3ccccc3)nc2-c2ccncc2)cc1 do in these assays?
DSG3 Ab inh: 69*; Vif imaging: -14; Myeloid diff MLP: inactive; T cell HTS: 368

How did CCn1cc(CN2CCC(C(=O)Nc3cccc(-c4cccc(F)c4)c3)CC2)cn1 do in these assays?
DSG3 Ab inh: 118; Vif imaging: 9; Myeloid diff MLP: inactive; T cell HTS: 296

What do the screens show for `O=S(=O)(/N=S1\CC=CCN1S(=O)(=O)c1ccccc1)c1ccccc1` (configuration not stated)?
DSG3 Ab inh: 84; Vif imaging: 1; Myeloid diff MLP: inactive

Results for COc1ccc(C(C)=O)cc1COC(=O)c1cc(C)nc2ccccc12 ?
DSG3 Ab inh: 61*; Vif imaging: 2; Myeloid diff MLP: inactive; T cell HTS: 350

How did Cc1cc(C(=O)N/N=C/c2c(C)nn(-c3ccccc3)c2Cl)n[nH]1 do in these assays?
DSG3 Ab inh: 106; Vif imaging: 71*; Myeloid diff MLP: inactive; T cell HTS: 442

What do the screens show for `COc1cc([C@@H]2[C@H]3CNCC=C3C(C#N)=C(N)C2(C#N)C#N)ccc1OC(C)C`?
DSG3 Ab inh: 117; Vif imaging: -19; Myeloid diff MLP: active; T cell HTS: 641

Results for CC(C)CCN1CC(O)=C(c2nc3ccccc3[nH]2)C1=N ?
DSG3 Ab inh: 97; Vif imaging: -2; Myeloid diff MLP: inactive; T cell HTS: 171

Results for OCCNCc1cc(Br)ccc1OCc1ccc(F)cc1 ?
DSG3 Ab inh: 104; Vif imaging: 1; Myeloid diff MLP: inactive; T cell HTS: 157

What do the screens show for `CCOc1cccc(C(=O)Nc2ccc(NC(=O)c3cc4ccccc4o3)c(OC)c2)c1`?
DSG3 Ab inh: 129; Vif imaging: 71*; Myeloid diff MLP: inactive; T cell HTS: 215

How did COc1ccccc1-c1cc(C(=O)NCCc2ccccc2)no1 do in these assays?
DSG3 Ab inh: 99; Vif imaging: -6; Myeloid diff MLP: inactive; T cell HTS: 754

How did O=C(NCC1CCCO1)c1ccccc1-c1nc(-c2ccc(Cl)cc2)no1 (configuration not stated) do in these assays?
Vif imaging: -18; Myeloid diff MLP: active; T cell HTS: 412

What do the screens show for `Cc1cc2cc(CNC(=O)Cc3cccs3)ccc2n1C`?
DSG3 Ab inh: 64*; Myeloid diff MLP: inactive; T cell HTS: 974

How did Cc1ccccc1S(=O)(=O)NC(=O)C1(C)CCN1C(=O)Cc1cccs1 (configuration not stated) do in these assays?
Vif imaging: -10; Myeloid diff MLP: inactive

Results for Cc1ccc(C(=O)N(CC(=O)NC2CCCC2)c2ccccc2C)s1 ?
DSG3 Ab inh: 97; Vif imaging: -2; Myeloid diff MLP: inactive; T cell HTS: 66

What do the screens show for `CCOC(=O)C1=CCN(S(=O)(=O)c2ccc(C)cc2)C1c1ccc(Cl)cc1` (configuration not stated)?
Myeloid diff MLP: inactive

Results for C#CCOCCOCCOCCNc1nc(N2CCN(C(=O)CCCCCCCCCCNC(=O)[C@H]([C@@H](C)CC)n3cc(CCCCN=C(N)N)nn3)CC2)nc(N2CCN(C(=O)CCCCCCCCCCNC(=O)[C@H]([C@@H](C)CC)n3cc(CCCCN=C(N)N)nn3)CC2)n1 ?
T cell HTS: 747

Results for CCOC(=O)[C@]12CCCC=C1N(CCC1=CCCCC1)C(=O)[C@H](CC(=O)NCc1cccc(C(F)(F)F)c1)C2 ?
Myeloid diff MLP: inactive

How did O=C(O)c1ccccc1-c1ccc(/C=c2\sc3nc4cc(Br)cnc4n3c2=O)o1 do in these assays?
DSG3 Ab inh: 43*; Myeloid diff MLP: inactive; T cell HTS: 200
